Screening results as filed in PubChem.
MrgX1 ag: activates human MrgX1 receptor signaling; Q96LB2; AID 588627; 0.44% of 310,000 active; MrgX1-HEK293 cells, Fluo-4 calcium fluorescence, agonist mode; stronger effect = higher value; B-score at 10 µM;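 active means calcium response B-score plate-corrected fluorescence ratio at least 3 library SD, with starting fluorescence B-score inside 5 SD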
Target sequence (Q96LB2 whole entry, looked up): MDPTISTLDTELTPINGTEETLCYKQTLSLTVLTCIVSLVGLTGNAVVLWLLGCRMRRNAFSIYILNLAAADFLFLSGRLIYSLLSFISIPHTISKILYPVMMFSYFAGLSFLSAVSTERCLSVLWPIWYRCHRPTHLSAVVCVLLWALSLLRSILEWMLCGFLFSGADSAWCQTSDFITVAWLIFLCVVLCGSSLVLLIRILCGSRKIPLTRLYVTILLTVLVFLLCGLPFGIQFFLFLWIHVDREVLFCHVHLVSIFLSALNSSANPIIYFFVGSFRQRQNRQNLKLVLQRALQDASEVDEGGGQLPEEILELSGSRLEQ
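Material: MrgX1-expressing HEK293 cells / Dosing: compound as first of three additions / Incubation: overnight seeding, then 1 h dark dye loading / Signal: Fluo-4 NW calcium fluorescence / Evaluation: B-scored fluorescence response ratio / Benchmarks: positive and negative control wells on each plate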
MrgX1 allo act: allosterically activates human MrgX1 receptor signaling; Q96LB2; MrgX1-HEK293, Fluo-4 calcium flux, FDSS; stronger effect = higher value; B-score at 10 µM; 0.63% of 310,000 active; AID 588675;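 active means plate-corrected calcium response at least 3 library SD above typical, normal starting fluorescence, not activating the receptor alone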;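 further: compound read alongside a low EC10 to EC30 dose of BAM8-22 agonist; peak minus trough fluorescence over baseline measured at the second addition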
RGS4 inh: inhibitors of human RGS4. AID 463165. 0.45% of 310,000 active. HEK293 M3R/RGS4 inducible, Fluo-4 calcium flux; stronger effect = higher value; triggered by carbachol at its EC20. P49798. B-score at 10 µM;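 active means B-score, a plate-corrected calcium signal, over three deviations above library mean, with baseline fluorescence within five deviations of library mean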;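 further: RGS4 expression induced by doxycycline in cells with stable M3 receptor; B-score is computed from the integrated fluorescence ratio over baseline after carbachol; higher B-score means a larger calcium signal and so more RGS4 inhibition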
Target sequence (P49798 whole entry, looked up): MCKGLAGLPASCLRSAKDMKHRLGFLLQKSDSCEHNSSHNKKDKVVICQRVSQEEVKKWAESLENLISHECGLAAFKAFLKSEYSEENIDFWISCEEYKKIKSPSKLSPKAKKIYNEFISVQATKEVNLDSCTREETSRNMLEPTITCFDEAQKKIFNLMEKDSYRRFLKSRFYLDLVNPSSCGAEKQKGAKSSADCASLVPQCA
MrgX1 antagonist: blocks BAM8-22 activation of human MrgX1 receptor; 1.3% of 310,000 active; AID 588676; MRGX1-HEK293 calcium flux, Fluo-4, BAM8-22 antagonism; stronger effect = lower value; B-score at 10 µM; Q96LB2;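 active means calcium-response B-score plate-corrected more than 3 library SD below zero, starting fluorescence within 5 deviations, no agonist response on first addition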;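 further: peak minus trough fluorescence over baseline after final BAM8-22 challenge near maximal dose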
RGS4 act: potentiators or activators of RGS4; HEK293 M3R/inducible RGS4, carbachol calcium flux Fluo4; stronger effect = lower value; B-score at 10 µM; 0.92% of 310,000 active; AID 463111;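 active means B-score of the integrated calcium signal more than 4 SD below the library mean, with starting fluorescence not abnormally high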;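 further: negative B-score means reduced calcium response which marks RGS4 activation or potentiation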
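Reagent: ECmax carbachol challenge; Test system: M3R-expressing HEK293 line, RGS4 induced by doxycycline; Schedule: overnight RGS4 induction, 30 min dye load 37 °C, 20 min compound RT; Detection: calcium dye Fluo4 fluorescence; Read-out: Agonist-evoked peak-minus-minimum fluorescence over baseline, integrated ratio, B score.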
MrgX1 antag conf: confirmation of human MrgX1 receptor antagonists | AID 602420 | shares compounds with MrgX1 antagonist | MrgX1-HEK293, BAM8-22 calcium flux, Fluo-4; stronger effect = lower value | 19% of 2,300 active | remaining BAM8-22 calcium response % of control (stronger effect = lower value), % at 10 µM;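 active means remaining agonist calcium response no higher than 100% minus 3 SD of agonist-only control wells, with starting fluorescence near control levels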;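 further: agonist BAM8-22 given at a near maximal EC90 to ECmax level; peak minus minimum fluorescence divided by baseline after agonist addition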
HEK293 Ca flux: MrgX1 antagonist counter-screen hit in parental HEK293 cells | fluorescence ratio F(max-min)/F0 at 10 µM | 2% of 4,000 active | Fluo-4 calcium fluorescence, FDSS | AID 624111 | shares compounds with MrgX1 antagonist;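 active means duplicate-averaged calcium fluorescence ratio at least three times the standard deviation of buffer wells, a nonspecific response in parental cells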
HEK293 Ca counter: activity in parental HEK293 cells without MrgX1 | fluorescence ratio F(max-min)/F0 at 10 µM | shares compounds with MrgX1 antagonist | parental HEK293 calcium flux, Fluo-4 fluorescence ratio; stronger effect = higher value | 0.4% of 4,000 active;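 active means calcium fluorescence ratio, averaged over duplicates, at least 3 SD of the buffer-well ratio, meaning a nonspecific response in receptor-free cells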;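 further: untransfected parental HEK293 lacking MrgX1 used as counterscreen for MrgX1 allosteric activators; fluorescence change taken during the second addition on a kinetic imager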
HEK293 Ca cntr2: MrgX1 activator counter-screen hit in parental HEK293 cells; fluorescence ratio F(max-min)/F0 at 10 µM; shares compounds with MrgX1 antagonist; Fluo-4 calcium fluorescence (FDSS); stronger effect = higher value; 8.7% of 4,000 active;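 active means calcium fluorescence ratio at least three times the spread of buffer wells, meaning a non-specific response in parental cells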
* hit, by the source's call. Only some compounds are listed: those with a hit (about 3.5% of all), similar ones and a draw of the others.

Screening CC(C)(C)N1CC(C(=O)Nc2ccc(S(N)(=O)=O)cc2)CC1=O (stereo not given) returned MrgX1 ag inactive, MrgX1 allo act inactive, RGS4 inh inactive, MrgX1 antagonist -4.89*, RGS4 act inactive, MrgX1 antag conf inactive, HEK293 Ca flux inactive, HEK293 Ca counter inactive and HEK293 Ca cntr2 inactive.
`O=C1OCCC1Sc1nc2ccccc2c(=O)n1Cc1ccccc1` (stereo not given) gave MrgX1 ag inactive, MrgX1 allo act inactive, RGS4 inh inactive, MrgX1 antagonist -6.15*, RGS4 act inactive, MrgX1 antag conf inactive, HEK293 Ca flux inactive, HEK293 Ca counter inactive and HEK293 Ca cntr2 inactive.
`COc1cccc(CN(C)C(=O)c2cc(COc3ccc4ncccc4c3)on2)c1` gave MrgX1 ag inactive, MrgX1 allo act inactive, RGS4 inh inactive, MrgX1 antagonist -6.63*, RGS4 act inactive, MrgX1 antag conf 69.2%*, HEK293 Ca flux inactive, HEK293 Ca counter inactive and HEK293 Ca cntr2 inactive.
For COC(=O)c1cc(NC2c3ccccc3C(=O)N2Cc2ccco2)cc(C(=O)OC)c1 (stereo not given) the results were MrgX1 ag inactive, MrgX1 allo act inactive and MrgX1 antagonist inactive.
Screening CCn1ccnc1CN1CCN(CCC(C)C)C(CCO)C1 (stereo not given) returned MrgX1 ag inactive, MrgX1 allo act inactive, RGS4 inh inactive, MrgX1 antagonist -6.19*, RGS4 act inactive, MrgX1 antag conf inactive, HEK293 Ca flux inactive, HEK293 Ca counter inactive and HEK293 Ca cntr2 inactive.
`CCOC(=O)C1CN(S(=O)(=O)c2cccs2)c2ccc(CC(=O)OC)cc2O1` (stereo not given) gave MrgX1 ag inactive, MrgX1 allo act inactive, RGS4 inh inactive, MrgX1 antagonist inactive and RGS4 act inactive.
For O=C(CC(NC(=O)c1ccccc1Cl)c1ccccc1)NC1=NCCS1 (stereo not given) the results were MrgX1 ag inactive, MrgX1 allo act inactive, RGS4 inh inactive, MrgX1 antagonist -6.63*, RGS4 act inactive, MrgX1 antag conf inactive, HEK293 Ca flux inactive, HEK293 Ca counter inactive and HEK293 Ca cntr2 inactive.
For Cc1cc(C(C)(C)C)c(O)c(C(C)(C)C)c1 the results were MrgX1 ag inactive, MrgX1 allo act inactive, RGS4 inh inactive, MrgX1 antagonist inactive and RGS4 act inactive.
`COc1ccccc1N1CCN(S(=O)(=O)c2cc(-c3cc(C)no3)ccc2C(C)C)CC1` gave MrgX1 ag inactive, MrgX1 allo act inactive, RGS4 inh inactive, MrgX1 antagonist inactive and RGS4 act inactive.
`O=C(Nc1ccccc1O)C(c1ccccc1)c1ccccc1` gave MrgX1 ag inactive, MrgX1 allo act inactive, RGS4 inh inactive, MrgX1 antagonist -5.07*, RGS4 act inactive, MrgX1 antag conf 75.7%*, HEK293 Ca flux inactive, HEK293 Ca counter inactive and HEK293 Ca cntr2 inactive.
For CC(=O)c1ccc(NC(=S)NC(C)c2ccc(Cl)cc2Cl)cc1 (stereo not given) the results were MrgX1 ag inactive, MrgX1 allo act inactive, RGS4 inh inactive, MrgX1 antagonist -10.3*, RGS4 act inactive, MrgX1 antag conf inactive, HEK293 Ca flux inactive, HEK293 Ca counter inactive and HEK293 Ca cntr2 inactive.
Screening Cc1ccc(NC(=O)C(c2ccccc2)c2ccccc2)c(O)c1 returned MrgX1 ag inactive, MrgX1 allo act inactive, RGS4 inh inactive, MrgX1 antagonist inactive and RGS4 act inactive.
